ChEMBL document CHEMBL1149069, “SB-202742, a novel beta-lactamase inhibitor isolated from Spondias mombin” (J Nat Prod, 1994)
Converted amounts (≈) assume the structure as drawn. The source made the active and inactive calls. The calls are words filed in the database; no cut-off is given here.

Legend:
[1] = Inhibition of Escherichia coli K-12 beta-lactamase OXA1 assessed as inhibition of nitrocefin hydrolysis pre-incubated for 5 mins by microtiter plate assay
Enterobacter cloacae = experiment: Antimicrobial activity against Enterobacter cloacae N1 by microtiter method; type: functional
In short: (§1)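 Broth microdilution MIC in Oxoid nutrient broth No. 2. Inoculum was a 1/500 dilution of an overnight broth culture, and plates were incubated overnight at 37°.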

Staphylococcus aureus [2] = experiment: Antimicrobial activity against Staphylococcus aureus Russell by microtiter method; type: functional; in short: as §1
Beta-lactamase [3] = molecular target: T1, Beta-lactamase (Proteus mirabilis, UniProt P30897); experiment: Inhibition of Proteus mirabilis C889 beta-lactamase assessed as inhibition of nitrocefin hydrolysis preincubated for 5 mins by microtiter plate assay
T1 sequence (P30897 whole entry): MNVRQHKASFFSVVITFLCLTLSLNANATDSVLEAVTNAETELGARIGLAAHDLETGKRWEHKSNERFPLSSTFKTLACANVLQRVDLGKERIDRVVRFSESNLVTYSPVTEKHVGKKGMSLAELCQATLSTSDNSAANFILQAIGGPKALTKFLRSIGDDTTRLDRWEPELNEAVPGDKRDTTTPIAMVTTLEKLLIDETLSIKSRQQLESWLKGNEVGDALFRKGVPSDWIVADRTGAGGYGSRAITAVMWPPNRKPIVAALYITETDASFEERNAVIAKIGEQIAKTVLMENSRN

Staphylococcus aureus [4] = experiment: Antimicrobial activity against Staphylococcus aureus Smith by microtiter method; type: functional; in short: as §1
Serratia marcescens = experiment: Antimicrobial activity against Serratia marcescens US32 by microtiter method; type: functional; in short: as §1
Streptococcus pyogenes = experiment: Antimicrobial activity against Streptococcus pyogenes CN 10 after overnight incubation by Todd Hewitt broth dilution method; type: functional
In short: (§2)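 Broth microdilution MIC in Todd Hewitt broth. Inoculum was a 1/500 dilution of an overnight broth culture, and plates were incubated overnight at 37°.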

Staphylococcus aureus [5] = experiment: Antimicrobial activity against Staphylococcus aureus Oxford by microtiter method; type: functional; in short: as §1
Escherichia coli = experiment: Antimicrobial activity against Escherichia coli NCTC-10418 by microtiter method; type: functional; in short: as §1
Klebsiella pneumoniae = experiment: Antimicrobial activity against Klebsiella pneumoniae A by microtiter method; type: functional; in short: as §1
Pseudomonas aeruginosa = experiment: Antimicrobial activity against Pseudomonas aeruginosa 1771P by microtiter method; type: functional; in short: as §1
Enterococcus faecalis = experiment: Antimicrobial activity against Streptococcus faecalis 1 by microtiter method; type: functional; in short: as §1
Beta-lactamase [6] = molecular target: Beta-lactamase (Pseudomonas aeruginosa (strain ATCC 15692 / PAO1 / 1C / PRS 101 / LMG12228), UniProt P24735); experiment: Inhibition of Pseudomonas aeruginosa A beta-lactamase assessed as inhibition of nitrocefin hydrolysis preincubated for 5 mins by microtiter plate assay
[7] = Inhibition of Escherichia coli K-12 beta-lactamase PSE-4 assessed as inhibition of nitrocefin hydrolysis preincubated for 5 mins by microtiter plate assay
[8] = test system: Staphylococcus saprophyticus; experiment: Antimicrobial activity against Staphylococcus saprophyticus Fl2 by microtiter method; type: functional; in short: as §1
Beta-lactamase TEM = Beta-lactamase TEM (Escherichia coli, UniProt P62593); experiment: Inhibition of Escherichia coli JT4 beta-lactamase TEM1 assessed as inhibition of nitrocefin hydrolysis preincubated for 5 mins by microtiter plate assay
In short: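 Inhibitor was pre-incubated with enzyme for 5 min at 37° before each determination. Enzyme classification follows Bush.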

Proteus mirabilis = experiment: Antimicrobial activity against Proteus mirabilis C977 by microtiter method; type: functional; in short: as §1
Streptococcus pneumoniae = experiment: Antimicrobial activity against Streptococcus pneumoniae PU7 after overnight incubation by Todd Hewitt broth dilution method; type: functional; in short: as §2
Bacillus subtilis = experiment: Antimicrobial activity against Bacillus subtilis ATCC 6633 by microtiter method; type: functional; in short: as §1
Beta-lactamase [9] = molecular target: Beta-lactamase (Enterobacter cloacae, UniProt P05364); experiment: Inhibition of Enterobacter cloacae P99 beta-lactamase assessed as inhibition of nitrocefin hydrolysis pre-incubated for 5 mins by microtiter plate assay
[10] = molecular target: Beta-lactamase (Staphylococcus aureus) (UniProt P00807); experiment: Inhibition of Staphylococcus aureus Russell beta-lactamase assessed as inhibition of nitrocefin hydrolysis up to 567 ug/ml pre-incubated for 5 mins by microtiter plate assay
In short: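 Inhibitor was pre-incubated with the enzyme for 5 min at 37°, then hydrolysis of 200 µM nitrocefin was read on a microtiter plate reader. Inhibitor was tested at concentrations up to 567 µg/ml.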

[11] = test system: Staphylococcus epidermidis; experiment: Antimicrobial activity against Staphylococcus epidermidis NCTC 11047 by microtiter method; type: functional; in short: as §1

Chain of Beta-lactamase TEM (P62593 whole entry): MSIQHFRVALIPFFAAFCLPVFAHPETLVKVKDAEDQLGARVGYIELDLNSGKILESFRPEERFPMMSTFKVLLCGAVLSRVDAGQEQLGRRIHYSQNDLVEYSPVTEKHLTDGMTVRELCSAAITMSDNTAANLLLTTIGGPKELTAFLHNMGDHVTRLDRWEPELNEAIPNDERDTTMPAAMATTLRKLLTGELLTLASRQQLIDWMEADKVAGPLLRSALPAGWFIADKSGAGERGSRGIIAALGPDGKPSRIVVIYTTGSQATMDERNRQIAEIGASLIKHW
Chain of Beta-lactamase (Staphylococcus aureus) (P00807 whole entry): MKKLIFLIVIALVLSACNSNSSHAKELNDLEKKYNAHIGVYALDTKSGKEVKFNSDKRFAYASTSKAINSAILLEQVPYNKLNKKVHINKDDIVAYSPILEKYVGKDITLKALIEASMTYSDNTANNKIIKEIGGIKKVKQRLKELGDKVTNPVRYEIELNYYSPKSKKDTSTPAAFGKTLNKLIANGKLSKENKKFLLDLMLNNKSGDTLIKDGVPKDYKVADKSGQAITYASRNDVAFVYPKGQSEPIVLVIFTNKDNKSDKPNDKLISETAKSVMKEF
Chain of Beta-lactamase (Enterobacter cloacae, UniProt P05364) (P05364 whole entry): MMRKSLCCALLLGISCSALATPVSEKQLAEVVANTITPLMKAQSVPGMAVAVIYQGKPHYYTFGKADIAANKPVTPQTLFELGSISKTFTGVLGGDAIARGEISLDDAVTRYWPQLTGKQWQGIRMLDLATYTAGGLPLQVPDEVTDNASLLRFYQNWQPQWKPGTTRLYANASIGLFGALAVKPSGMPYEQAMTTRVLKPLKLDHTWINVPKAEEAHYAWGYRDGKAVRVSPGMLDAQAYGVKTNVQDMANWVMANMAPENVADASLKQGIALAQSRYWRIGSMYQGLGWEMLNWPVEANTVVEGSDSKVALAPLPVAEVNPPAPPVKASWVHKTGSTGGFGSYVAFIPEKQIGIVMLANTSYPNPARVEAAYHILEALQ
Chain of Beta-lactamase (Pseudomonas aeruginosa (strain ATCC 15692 / PAO1 / 1C / PRS 101 / LMG12228), UniProt P24735) (P24735 whole entry): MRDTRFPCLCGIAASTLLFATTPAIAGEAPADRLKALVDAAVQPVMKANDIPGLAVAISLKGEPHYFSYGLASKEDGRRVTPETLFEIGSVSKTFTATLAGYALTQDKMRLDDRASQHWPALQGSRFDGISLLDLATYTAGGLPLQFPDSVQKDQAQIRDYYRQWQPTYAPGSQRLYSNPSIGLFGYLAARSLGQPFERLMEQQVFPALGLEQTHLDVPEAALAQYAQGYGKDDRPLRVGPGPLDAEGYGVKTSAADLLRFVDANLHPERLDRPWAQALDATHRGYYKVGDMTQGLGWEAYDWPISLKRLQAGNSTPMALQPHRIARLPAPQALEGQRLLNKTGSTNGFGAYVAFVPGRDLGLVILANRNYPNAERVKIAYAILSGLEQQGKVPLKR

SMILES: O=C(O)[C@H]1/C(=C/CO)O[C@@H]2CC(=O)N21 [CLAVULANIC ACID]
- IC50 [1]: 0.35 µg/mL (≈ 1.76 µM)

SMILES: CC/C=C\C/C=C\C/C=C\CCCCCCCc1cccc(O)c1C(=O)O
- MIC (Enterobacter cloacae): > 256 µg/mL
- MIC (Staphylococcus aureus [2]): 32 µg/mL (≈ 86.4 µM)
- IC50 (Beta-lactamase [3]): 300 µM
- IC50 [1]: 79.7 µg/mL (≈ 215 µM)
- MIC (Staphylococcus aureus [4]): 2 µg/mL (≈ 5.4 µM)
- MIC (Serratia marcescens): > 256 µg/mL
- MIC (Streptococcus pyogenes): 2 µg/mL (≈ 5.4 µM)
- MIC (Staphylococcus aureus [5]): 8 µg/mL (≈ 21.6 µM)
- MIC (Escherichia coli): > 256 µg/mL
- MIC (Klebsiella pneumoniae): > 256 µg/mL
- MIC (Pseudomonas aeruginosa): > 256 µg/mL
- MIC (Enterococcus faecalis): 0.25 µg/mL (≈ 0.675 µM)
- IC50 (Beta-lactamase [6]): 109 µM
- IC50 [7]: 10.1 µg/mL (≈ 27.3 µM)
- MIC [8]: 2 µg/mL (≈ 5.4 µM)
- IC50 (Beta-lactamase TEM): 13.5 µM
- MIC (Proteus mirabilis): > 256 µg/mL
- MIC (Streptococcus pneumoniae): 2 µg/mL (≈ 5.4 µM)
- MIC (Bacillus subtilis): 4 µg/mL (≈ 10.8 µM)
- IC50 (Beta-lactamase [9]): 44.5 µM
- Activity [10]: inactive
- MIC [11]: 2 µg/mL (≈ 5.4 µM)
